Screening data: PubChem BioAssay, The Scripps Research Institute Molecular Screening Center
HTRA1 inhibitor – HTRA1 serine protease inhibitors, primary screen, biochemical, fluorescence polarization, HTS | recombinant HTRA1, FP-rhodamine activity-based probe | AID 504803, 2011 | inhibition, % at 5.96 µM | Q92743 | 340,000 compounds, 0.5% hits; in the data active means inhibition above about 36%
Target sequence (Q92743 whole entry, looked up): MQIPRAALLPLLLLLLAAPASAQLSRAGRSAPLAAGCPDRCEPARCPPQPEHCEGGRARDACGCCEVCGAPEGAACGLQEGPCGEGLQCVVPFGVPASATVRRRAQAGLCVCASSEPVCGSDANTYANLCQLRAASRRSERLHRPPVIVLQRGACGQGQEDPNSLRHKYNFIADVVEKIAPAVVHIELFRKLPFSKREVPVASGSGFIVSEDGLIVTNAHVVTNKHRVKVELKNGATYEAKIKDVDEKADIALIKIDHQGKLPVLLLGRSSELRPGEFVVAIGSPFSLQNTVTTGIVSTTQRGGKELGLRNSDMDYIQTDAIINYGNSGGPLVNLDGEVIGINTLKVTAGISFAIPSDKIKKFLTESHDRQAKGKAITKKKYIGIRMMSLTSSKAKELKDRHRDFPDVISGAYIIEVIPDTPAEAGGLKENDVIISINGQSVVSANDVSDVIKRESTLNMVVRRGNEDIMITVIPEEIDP
TCR-CD3 inh – inhibitors of human TCR-CD3 interaction, primary screen, biochemical, fluorescence, TAMRA-labeled TCR probe. T-cell receptor (TCR). inhibition, % at 9.4 µM. 360,000 compounds, 0.37% hits. AID 651800, 2012; in the data active means inhibition above about 19%;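 further: recombinant mutant TCR 2C K166C tagged with TAMRA read by polarization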
SIAE inh – human SIAE inhibitors, primary screen, biochemical, fluorescence polarization, FP-Rh probe, 1536-well HTS | inhibition, % at 9.66 µM | 370,000 compounds, 0.69% hits | SIAE FP-Rh probe binding | AID 1053197, 2014 | Sialate O-acetylesterase (Homo sapiens), Q9HAT2;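 active means inhibition above a cutoff: mean of compounds within the control limits plus 3 SD of those, cut at about 17% in these data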
ABHD4 inh – ABHD4 inhibitors, primary screen, biochemical, fluorescence polarization, mouse. (Lyso)-N-acylphosphatidylethanolamine lipase (Mus musculus), Q8VD66. purified mABHD4, FP-Rh probe fluorescence polarization. inhibition, % at 8.92 µM. 370,000 compounds, 0.54% hits. AID 720543, 2013;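 active means inhibition exceeding the mean over every tested compound plus 3 SD, cut at about 30% in these data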
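Assay system: mABHD4 protein; medium: HEPES pH 7.0, NaCl, Pluronic buffer; dosing: 8.92 µM, single dose; schedule: 45 min + 60 min at 25 °C; signal: FP readout, ex 525 nm / em 598 nm; read-out: normalized percent inhibition of probe labeling; repeats: single replicate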
PRMT1 FP inh – PRMT1 methyltransferase inhibitors, primary screen, biochemical, fluorescence polarization; Protein arginine N-methyltransferase 1 (Homo sapiens), Q99873; recombinant PRMT1, activity-based probe fluorescence polarization; AID 652257, 2013; inhibition, % at 2.79 µM; 370,000 compounds, 1.3% hits;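 active means inhibition above about 21% made by adding two undisclosed values, limit read from the data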
PRMT1 inh conf – PRMT1 methyltransferase inhibitors, confirmation, biochemical, fluorescence polarization, triplicate; shares compounds with PRMT1 FP inh; recombinant His-PRMT1, activity-based probe fluorescence polarization; inhibition, % at 2.79 µM; 3,300 compounds, 42% hits; AID 687036, 2013;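 active means mean inhibition across replicates above the hit cutoff derived for the earlier primary screen, cut at about 22% in these data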
Large screens that a line does not name were inactive (follow-up assays come after a bar, where shown). The list is not random: actives were taken first. Their share in the collection is about 2.7%.

Cc1cc(C2=NNC(=NC3CC3)SC2)c(C)n1-c1ccccc1F	PRMT1 FP inh 36.4 | PRMT1 inh conf inactive
Cc1ccc(NC(=O)N2CCC(N(C)CCC(C)C)CC2)cc1F	none (no result: HTRA1 inhibitor, TCR-CD3 inh)
CCOC(=O)C1=C(C)N=c2s/c(=C\c3ccc(OCC(=O)O)cc3)c(=O)n2C1c1ccc(Cl)cc1 (centres undefined)	PRMT1 FP inh 30.1 | PRMT1 inh conf inactive
COC(=O)c1ccc(C(=O)OC)c(NC(=S)N2CCCC(C)C2)c1 (centres undefined)	none
Cc1cc(C)c(NC(=O)c2cccc3c2C(=O)N(C2CCCCC2)C3)c(C)c1	none (no result: TCR-CD3 inh, SIAE inh, ABHD4 inh, PRMT1 FP inh)
CC(=O)NC12CC3CC(C1)CC(C(=O)N1CCN(S(=O)(=O)c4ccc(C(C)C)cc4)CC1)(C3)C2	none
COc1ccc(NC(=O)CN2C(=O)/C(=C3\SC(=S)N(CCC(=O)O)C3=O)c3ccccc32)cc1	none (no result: TCR-CD3 inh, SIAE inh, ABHD4 inh, PRMT1 FP inh)
CN(CC(=O)N1CCOCC1)C(=O)CSc1nc2ccccc2s1	PRMT1 FP inh 26 | PRMT1 inh conf 34
CSCCC(NS(=O)(=O)c1ccccc1)C(=O)OCc1cc(=O)oc2cc(O)ccc12 (centres undefined)	none
CCOc1ccc(N2C(=O)CC(N)C2=O)cc1 (centres undefined)	PRMT1 FP inh 76 | PRMT1 inh conf 51
COc1cccc(C(O)c2nc(-c3cccc(F)c3)cs2)c1 (centres undefined)	none (no result: HTRA1 inhibitor)
Cc1ccc(NC(=O)c2ccc(CS(=O)(=O)Cc3ccccc3C)o2)cc1C	none (no result: HTRA1 inhibitor, TCR-CD3 inh)
O=C1C=C(C2OC(CO)C(O)C2O)C(=O)N1 (centres undefined)	PRMT1 FP inh 70.0 | PRMT1 inh conf 71.3
COc1ccc(N2C(=O)CC(NCc3cccs3)C2=O)cc1 (centres undefined)	PRMT1 FP inh 51 | PRMT1 inh conf inactive
CCOC(=O)N1CCN(Cc2ccc(OCC(O)CN3CCCCC3)cc2)CC1 (centres undefined)	none
Cc1ccc(NC(=O)CC2SC3=NCCCN3C2=O)c(C)c1 (centres undefined)	PRMT1 FP inh 44.5 | PRMT1 inh conf 39.7
CC1=C(C(=O)N2CCOCC2)CC(CC(=O)NC(c2ccccc2)c2ccccc2)C(=O)N1Cc1ccc(F)cc1 (centres undefined)	none
CC1CCN(C(=O)c2ncn3c2C(=O)NC[C@@H]3C)CC1	none (no result: HTRA1 inhibitor)
CCCCn1c(N)c(N(CCOC)C(=O)c2cc(-c3ccc(OC)c(OC)c3)nc3ccccc23)c(=O)[nH]c1=O	none
CCN(C(=S)NC(=O)C1CC1)c1ccccc1	none
COCc1cc(N2CCN(C(=O)OC(C)(C)C)C[C@H]2C)ccc1Br	none (no result: HTRA1 inhibitor)
COc1cc2[nH]c(Cl)c([N+](=O)[O-])c2cc1OC	PRMT1 FP inh 30.3 | PRMT1 inh conf inactive
COc1ccccc1NC(=O)CSC1=NC(=O)C(NC(C)=O)C(=O)N1 (centres undefined)	PRMT1 FP inh 25 | PRMT1 inh conf inactive
COC1CC(N)C2OC(c3ccccc3)OCC2O1 (centres undefined)	none
O=C(N[C@H](Cc1ccccc1)C(=O)N1CCN(c2ncccn2)CC1)[C@H]1O[C@@H](n2ccc(=O)[nH]c2=O)[C@H](O)[C@@H]1O	none (no result: HTRA1 inhibitor)
Cc1ccc(-c2nc(Nc3cccc(O)c3)c3ccccc3n2)cc1	none
CCOc1ccc(CNC(=O)c2ccc3c(c2)N(CC)CCS3)cc1	PRMT1 FP inh 25.3 | PRMT1 inh conf inactive
Cc1ccc(-c2c3c([nH]c(=S)c2C#N)CCCC3)o1	PRMT1 FP inh 50 | PRMT1 inh conf 31
N#CC1=C2SCN(Cc3ccco3)CN2C(=O)CC1c1ccc(Cl)cc1 (centres undefined)	PRMT1 FP inh 32.4 | PRMT1 inh conf inactive
O=C(CSc1nc2[nH]c(=O)cc(O)c2s1)Nc1nccs1	PRMT1 FP inh 25.2 | PRMT1 inh conf inactive
O=C(CSc1ccc(Cl)cc1)N1CCN(c2ccc([N+](=O)[O-])cc2Cl)CC1	PRMT1 FP inh 27.6 | PRMT1 inh conf inactive
O=C(O)c1ccc(-n2c(O)c(C=C3N=c4ccccc4=N3)sc2=S)cc1	PRMT1 FP inh 30 | PRMT1 inh conf inactive
OC[C@H]1O[C@H](c2nc(-c3nc(-c4cccs4)no3)cs2)C[C@@H]1O	none (no result: HTRA1 inhibitor)
O=C(NCSc1ccncn1)c1ccccc1	PRMT1 FP inh 49.4 | PRMT1 inh conf inactive
CCOC(=O)C(Cc1ccccc1)C1(C)Oc2ccccc2O1 (centres undefined)	none (no result: HTRA1 inhibitor)
CC(C(=O)NCC(=O)Nc1ccc(F)c(F)c1F)N1CCN(c2ccc(O)cc2)CC1 (centres undefined)	PRMT1 FP inh 28 | PRMT1 inh conf inactive
COC(=O)N/N=C/c1cn(CCOc2ccc(OC)cc2)c2ccccc12	none
O=[N+]([O-])c1ccc(NN=Cc2ccccc2O)nc1	none
C/C(CCc1oc2ccc(Cl)cc2c1-c1ccc(C)o1)=N\O	PRMT1 FP inh 32.6 | PRMT1 inh conf inactive
CCN(C(=O)CN1c2ccccc2CC1C)c1c(N)n(Cc2ccccc2)c(=O)[nH]c1=O (centres undefined)	none
CS(=O)(=O)N(Cc1ccc(Cl)cc1)c1ccc(C(=O)NCC2CCCO2)cc1 (centres undefined)	none
Cn1c(=O)c2c([nH]c(=S)n2CCCc2ccccc2)n(C)c1=O	PRMT1 FP inh 40.9 | PRMT1 inh conf 64.2
CC1CN(Cc2ccccc2)c2ccccc2NC1=S (centres undefined)	none
CN(C(=O)CNC(=O)c1ccccc1OCC(=O)Nc1ccc(I)cc1)c1ccccc1	PRMT1 FP inh 30.6 (no result: HTRA1 inhibitor, TCR-CD3 inh) | PRMT1 inh conf inactive
COc1ccc(-c2ccc3c(n2)CCCN3S(=O)(=O)c2cccs2)cc1	none (no result: HTRA1 inhibitor)
CC(c1ccccc1)n1cc(C(=O)NCCCN2CCCC2)nn1 (centres undefined)	none (no result: HTRA1 inhibitor, TCR-CD3 inh)
NC(=O)c1ccccc1NC(=O)CSC1=NCCS1	PRMT1 FP inh 27.5 | PRMT1 inh conf 53.3
CCC(C)N(Cc1ccc(OC)cc1OC)S(=O)(=O)c1cc(Br)ccc1Br (centres undefined)	none (no result: HTRA1 inhibitor)
CC(C)(C)c1ccc(C(=O)NCc2nnc(SCC(=O)NC3CCCC3)o2)cc1	none
COc1ccc(S(=O)(=O)/N=C2/NC(=O)/C(=C\c3ccco3)S2)cc1	PRMT1 FP inh 30.4 | PRMT1 inh conf inactive
O=C1NCCCC2c3c(cc(Br)c(O)c3Br)OC12N1CCOCC1 (centres undefined)	PRMT1 FP inh 27.1 | PRMT1 inh conf inactive
CCOc1ccc(N2C(=O)CC(N3CCC(O)(c4ccc(Br)cc4)CC3)C2=O)cc1 (centres undefined)	PRMT1 FP inh 55.6 | PRMT1 inh conf inactive
Cc1ccc(NC(=O)c2[nH]cnc2C(=O)NN)cc1	none
COc1ccc(N2CC(C(=O)Nc3ccc([N+](=O)[O-])cc3Br)CC2=O)cc1 (centres undefined)	none
S=c1[nH]c(-c2ccc(Cl)cc2)cs1	PRMT1 FP inh 31 | PRMT1 inh conf 54
Brc1ccc2nc(-c3ccco3)c(Cc3ccsc3)n2c1	PRMT1 FP inh 36.0 (no result: HTRA1 inhibitor) | PRMT1 inh conf 34.4
